From PubChem BioAssay
ERAP1 HTS inh = blocks human ERAP1 aminopeptidase activity; recombinant ERAP1, Leu-AMC fluorescence, 60 min; inhibition, % at 10.7 µM; 0.15% of 340,000 active;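 active = mean replicate inhibition of at least 30%, or all replicates individually reaching that 30% level; inactive = mean below 30% and not every replicate reaching it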;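 note: 0% = neutral control wells and 100% = L-leucinethiol positive control wells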
FGF22 binding = FGF22 (human) thermal shift binding; recombinant FGF22 thermal shift, SYPRO orange fluorescence; percent of sucrose octasulfate shift, DMSO zero; activity (Tm shift, normalised), % at 9.99 µM; 1.5% of 340,000 active;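 active = mean Tm shift, scaled 0 neutral to 100 positive control, at about 1.3% or above, every replicate too, limit read from the data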
Target sequence (Q9HCT0 whole entry, looked up): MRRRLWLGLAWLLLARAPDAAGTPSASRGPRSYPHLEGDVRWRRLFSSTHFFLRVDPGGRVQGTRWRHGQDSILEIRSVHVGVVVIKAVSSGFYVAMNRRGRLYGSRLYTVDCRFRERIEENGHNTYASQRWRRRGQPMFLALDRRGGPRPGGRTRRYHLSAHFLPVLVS
Cneo AK release = causes C. neoformans cell lysis; adenylate kinase release luminescence, 4 h; normalised: neutral wells 0, clomiphene wells 100; lysis activity, % at 15 µM; 0.2% of 360,000 active; AID 651654;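 active = mean lysis activity across replicates of at least 80%, whatever share of replicates individually reach that level; inactive = mean lysis activity below 80%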
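Signal: Adenylate kinase release luminescence | Assay system: Log-phase Cryptococcus neoformans yeast cells | Input: Cells at 5 × 10^6 per mL | Buffer or medium: Fresh YPD growth medium | Compound: Single dose | Schedule: Static 4 h at 37 °C with compound, 1 h detection | Controls: Clomiphene | Read-out: Luminescence rise reflecting yeast cell lysis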
rRNA inh HTS = inhibitors of bacterial rRNA selective over humanized ribosomes; GFP signal change (wild-type ribosome), % (no concentration beside the values); E. coli WT GFP vs humanized-ribosome RFP mutants, fluorescence, 24 h; stronger effect = lower value; DMSO median 0, no signal -100; 1.6% of 350,000 active;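 active = significant combined selectivity score with lowered wild-type GFP, culture density cut under 30%, mutant RFP and density less affected; inactive = any of these conditions unmet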
HIV Env fusion = HIV envelope-mediated fusion inhibition; HeLa-JRFL Env/CEM21 cell fusion, luciferase; inhibition, % at 12.3 µM; 1.1% of 360,000 active; AID 651610;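 active = mean replicate inhibition score of at least 50 and every replicate individually at or above 50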;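 note: 0% = plate neutral controls and 100% = maraviroc near 300 nM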
PGC1a acetyl inh = PGC1a acetylation modulation, inhibitor mode | U2OS PGC1a acetylation, AlphaScreen anti-acetyl-lysine; with virally co-expressed GCN5 acetyltransferase | inhibition, % at 15.6 µM | 0.17% of 350,000 active;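 active = every replicate shows inhibition of at least 40%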;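 note: 0% = neutral control wells and 100% = positive control wells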
Starred values were filed as active, the others as inactive; ? = inconclusive; · = not tested or not shown; [ ] = dose if it differs, or a comment. Sampled rows, rich in hits. Any-hit rate of the full collection: about 3.5%.

SMILES | ERAP1 HTS inh | FGF22 binding | Cneo AK release | rRNA inh HTS | HIV Env fusion | PGC1a acetyl inh
COCCn1nnnc1CN(Cc1cccnc1)Cc1cc2cc(OC)ccc2[nH]c1=O | · | · | 2 | · | · | -3
COc1cccc(NC(=S)NC(=O)c2cncc(Br)c2)c1 | 3 | 0 | 2 | -24* | 5 | -1
COc1ccc(C(=O)N/C(=C\c2cn(C)c3ccccc23)C(=O)OCCN(C)C)cc1 | 4 | 28* | · | -2 | 1 | ·
O=C(Nc1ccc(F)cc1)C1CC(=O)n2ncnc2N1 (stereo unspecified) | 0 | 43* | · | 13 | -13 | 7
CC(C)CC(=O)NC(=S)Nc1cccc(NC(=O)c2ccccc2Cl)c1 | · | · | 0 | · | 38 | ·
CC1C(C)N(C(=O)CCCl)c2ccccc2N1C(=O)CCCl (stereo unspecified) | -6 | 0 | -3 | 6 | -27 | 8
CCc1noc(C)c1C(=O)OCC(=O)Nc1cccc(C)c1 | 1 | 0 | 0 | 2 | · | 9
CCOc1cccc(-c2cc(NCCc3ccccn3)n3nccc3n2)c1 | -5 | 43* | 8 | -5 | 0 | 0
CC(=O)c1ccc(NC(=O)CSc2nnc(Cn3cnc4ccccc43)o2)cc1 | 0 | 43* | 0 | 12 | 1 | ·
COc1ccc(-c2nc(C#N)c(N3CCCCCC3)o2)cc1OC | -6 | 0 | · | -23* | · | ·
Cc1ccc(C(=O)N(CC(=O)Nc2ccc(Cl)c(Cl)c2)Cc2ccco2)cc1 | · | · | -1 | · | -54 | ·
O=C(NCCc1csc(-c2ccccc2)n1)c1c(F)cccc1F | 7 | 0 | 4 | 3 | -19 | -9
CCOc1ccccc1N1CCN(C(=O)c2cc3c(C)cc(C)cc3[nH]2)CC1 | 2 | 0 | -1 | 4 | -150 | -4
O=C(CNC(=O)c1cccc(Cl)c1)N/N=C/c1cccnc1 | · | 0 | -3 | 4 | -14 | 5
Cc1cccc(N2C(=O)C(O)=C(C(=O)c3cccs3)C2c2cccc(Oc3ccccc3)c2)n1 (stereo unspecified) | -3 | 0 | 0 | · | 1 | ·
C[C@@H]1CN([C@@H](C)CO)S(=O)(=O)c2ccc(-c3ccccc3)cc2O[C@@H]1CN(C)C(=O)C1CCCCC1 | 3 | -1 | 4 | -19 | 32[16.7 µM] | -24
CC(=O)Nc1ccc(NC(=O)c2ccccc2CCc2ccccc2)cc1 | 2 | 44* | · | 18 | -11 | 9
CC(C)CC(=O)N1CCN(C(=O)c2ccc(-c3ccccc3)cc2)CC1 | -6 | 0 | -3 | -16 | 9 | ·
Cc1onc(-c2ccccc2)c1C(=O)NCc1cccs1 | · | · | 0 | · | -101 | -6
COCCN(C(=O)COC(=O)c1ccc2c(c1)OCCO2)c1c(N)n(Cc2ccccc2)c(=O)[nH]c1=O | 0 | · | · | 5 | · | ·
CCCNC(=O)Nc1ccc2c(c1)C(=O)N(C)C[C@@H](OC)[C@@H](C)CN(CC1CCCC1)[C@@H](C)CO2 | · | · | · | 1 | · | 3
CCS(=O)(=O)N1Cc2ccccc2CC1C(=O)NCC12CC3CC(CC(C3)C1)C2 (stereo unspecified) | · | · | 0 | · | 86* | -7
CCOC(=O)C(=CNc1ccc(C)cc1C)C(=O)OCC | · | · | 2 | · | -19 | ?
COc1ccc(N2C(=O)N3[C@H](c4ccc(Br)cc4)[C@@H]4C(=O)N(C(C)(C)C)C(=O)[C@@H]4[C@]3(Cc3ccccc3)C2=O)cc1 | 3 | 0 | 2 | 13 | 26 | -15
COc1ccc(CN2C(=O)c3ccccc3C2c2nnnn2C(C)C)cc1OC (stereo unspecified) | · | 0 | · | 2 | -10 | ·
SMILES | ERAP1 HTS inh | FGF22 binding | Cneo AK release | rRNA inh HTS | HIV Env fusion | PGC1a acetyl inh
CC(C)Cc1nnc(NC(=O)c2ccc(N3CCCC3=O)cc2)s1 | -3 | · | -2 | 5 | · | -4
CCOC(=O)c1sc2nc(CC(=O)OC)nc(NCCN3CCOCC3)c2c1C | · | · | -2 | · | · | -4
COc1cccc(/C=N/NC(=O)c2ccccc2)c1OS(=O)(=O)c1ccccc1 | -2 | 44* | · | -31 | 0 | ·
COc1cc2ccccc2cc1C(=O)OCC(=O)NC1CCS(=O)(=O)C1 (stereo unspecified) | 7 | 43* | · | 12 | -4 | ·
Cc1cc(C)cc(S(=O)(=O)c2cnc3ccccc3n2)c1 | 2 | 43* | · | 16 | 7 | ·
C[C@@H]1CN([C@@H](C)CO)C(=O)Cc2cc(NS(=O)(=O)c3ccc(Cl)cc3)ccc2O[C@@H]1CN(C)S(=O)(=O)c1ccccc1 | 3 | 0 | 0 | -2 | 7[16.7 µM] | -11
O=C(O)c1ccccc1N/N=C/c1cc(Br)cc(Br)c1O | 2 | 44* | 3 | -9 | -70 | 10
COC(=O)CN1C(c2ccc(Cl)cc2)=Nc2ccc(Cl)cc2C1c1ccccc1 (stereo unspecified) | · | · | · | · | 80* | ·
CCOC(=O)C1(CC2CCCCO2)CCN(Cc2nc(C(C)C)cs2)CC1 (stereo unspecified) | 2 | 0 | · | -29* | 20 | -8
CSc1ccccc1NC(=S)N/N=C/c1cccn1Cc1ccc(F)cc1 | 3 | 0 | · | -21* | 11 | 4
Cc1ccc2nc(C)cc(C(=O)OCC(=O)Nc3c(C)n(C)n(-c4ccccc4)c3=O)c2c1 | 3 | 43* | · | 0 | 16 | 6
CN1CCCCC(NC(=O)c2cccc(F)c2)C1=O (stereo unspecified) | 3 | 1 | · | 12 | 22 | ·
O=C(/C=C/c1cn(CC(O)CN2CCCCC2)c2ccccc12)c1ccccc1 (stereo unspecified) | · | 0 | · | -38* | 0 | -30
Cc1nn2c(N3CCN(c4ccccn4)CC3)cc(C(C)C)nc2c1-c1ccccc1 | · | · | 0 | · | 5 | -8
COc1ccc(Nc2ncc(C(=O)N3CCN(c4ccc(F)cc4)CC3)c3ccccc23)cc1 | · | · | -3 | · | 93* | -4
CC(=O)c1ccc(NC(=O)C2=CC(c3cccs3)=NS(=O)(=O)N2C)cc1 | 4 | 0 | 6 | -21* | 6 | 14
C[C@H](CO)N1C[C@H](C)[C@H](CN(C)S(=O)(=O)c2ccccc2)Oc2ccc(NS(=O)(=O)c3ccccc3)cc2CC1=O | -2 | 0 | -2 | 1 | 91*[16.7 µM] | -7
CCCC/C(O)=C1\C(=O)CCCC1=NCCc1c(C)[nH]c2ccccc12 | -1 | 0 | · | -23* | 17 | -9
Cc1noc(C)c1NC(=O)N(C)C[C@H]1Oc2ccc(NC(=O)C3CC3)cc2CC(=O)N([C@H](C)CO)C[C@H]1C | 0 | 0 | -2 | 2 | -16[16.7 µM] | 11
CCn1nc(C(=O)OCC(=O)N(CC(C)C)c2c(N)n(Cc3ccccc3)c(=O)[nH]c2=O)c2ccccc2c1=O | -1 | 9.2* | 0 | 7 | 2 | ·
CO[C@H]1CN(C)C(=O)c2ccc(NC(C)=O)cc2OC[C@H](C)N(C(=O)Cc2cccnc2)C[C@H]1C | 3 | · | 0 | 0 | 11[16.7 µM] | 13
Fc1ccc(-c2csc3ncnc(N4CCN(c5ccccc5)CC4)c23)cc1 | -5 | 0 | -3 | 1 | 29 | ·
CC(C)N(C(=O)COC(=O)c1ccc(Cl)s1)c1ccccc1 | -1 | 0 | -1 | -6 | · | 6
